Source: PubChem (Broad Institute)
ARNT-TACC3 inh: disrupts binding between human ARNT and TACC3 | inhibition, % at 9.99 µM | AlphaScreen His-ARNT PAS-B/GST-TACC3 binding, luminescence; TACC3 fragment carries E629A point mutation | Q9Y6A5 | 390,000 compounds, 0.66% hits | AID 623870;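 active = mean inhibition of replicates at least 50% and at least half of replicates each reaching 50%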;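 also: 0% = complete ARNT plus TACC3 wells and 100% = ARNT alone without TACC3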
PDI inh: PDI (human) enzyme inhibition; AID 588391; P07237; 350,000 compounds, 0.052% hits; inhibition, % at 10 µM; PDI insulin aggregation turbidity, A650, 90 min;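 active = mean inhibition across replicates of 30% or more, whatever share of single replicates reach that level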
ERp5 inh: blocks human ERp5 reductase activity on insulin | Q15084 | ERp5 insulin aggregation, absorbance 650 nm, 90 min | inhibition, % at 9.99 µM | 350,000 compounds, 0.05% hits | AID 651711;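 active = mean replicate inhibition above about 25%, with every replicate also reaching it, limit read from the data, passing the limit was not always enough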
FN deposit inh: fibronectin deposition inhibition | inhibition, % at 12.6 µM | AH1F fibroblasts, Alexa488-fibronectin deposition fluorescence, overnight | 350,000 compounds, 0.086% hits | AID 743247;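 active = mean inhibition across replicates of 30% or more, regardless of how many single replicates reach that level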;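 also: positive control wells lacked labelled fibronectin entirely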
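test system = AH1F fibroblasts assembling fluorescent fibronectin matrix | quantity = 10000 AH1F cells per well | buffer or medium = DMEM plus 2% serum, read in PBS | doses = single dose, pinned | incubation = 1 h cell attachment, overnight exposure to compound and label | detection = fluorescence at 485 nm excitation, 525 nm emission | read-out basis = inhibition from reduced deposited-fibronectin fluorescence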
FGF22 binding: binders of recombinant human FGF22 by thermal shift; 340,000 compounds, 1.5% hits; Q9HCT0; activity (Tm shift, normalised), % at 9.99 µM; SYPRO orange fluorescence; percent of sucrose octasulfate shift, DMSO zero;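 active = mean Tm shift, scaled 0 neutral to 100 positive control, at about 1.3% or above, every replicate too, limit read from the data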
MLL AF4-AF9 inh: blocks AF4 peptide binding to human AF9; 350,000 compounds, 0.47% hits; AID 651704; P42568; AlphaScreen, biotin-AF4 peptide binding to FLAG-AF9; inhibition, % at 10 µM;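 active = every replicate reaching a set inhibition limit, whatever the replicate mean, cut at about 25% in these data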;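 also: 0% = plate neutral control median and 100% = total signal loss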
Target sequence (P42568 whole entry, looked up): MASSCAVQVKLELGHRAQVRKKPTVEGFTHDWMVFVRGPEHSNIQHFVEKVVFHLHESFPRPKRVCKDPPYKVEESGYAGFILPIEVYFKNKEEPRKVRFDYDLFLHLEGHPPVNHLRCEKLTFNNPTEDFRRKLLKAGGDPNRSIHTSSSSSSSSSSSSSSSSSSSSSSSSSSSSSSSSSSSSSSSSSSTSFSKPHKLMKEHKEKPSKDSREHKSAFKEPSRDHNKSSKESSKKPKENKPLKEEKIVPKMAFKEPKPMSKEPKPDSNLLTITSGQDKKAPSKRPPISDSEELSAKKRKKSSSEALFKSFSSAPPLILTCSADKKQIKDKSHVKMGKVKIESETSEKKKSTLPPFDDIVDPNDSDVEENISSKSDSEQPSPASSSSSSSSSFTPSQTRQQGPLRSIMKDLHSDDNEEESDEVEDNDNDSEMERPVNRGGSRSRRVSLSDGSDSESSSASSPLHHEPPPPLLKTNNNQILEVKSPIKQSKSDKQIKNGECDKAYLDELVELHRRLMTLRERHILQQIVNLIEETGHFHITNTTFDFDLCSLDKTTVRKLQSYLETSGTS
* hit, by the source's call; . = no result given. In the library only some 2.1% were active in any assay of this set; here they are far more common.

SMILES	ARNT-TACC3 inh	PDI inh	ERp5 inh	FN deposit inh	FGF22 binding	MLL AF4-AF9 inh
COc1ccccc1NC(=O)N1CC[C@@H]2[C@H]1c1cc(C#Cc3ccc(F)cc3)ccc1N(C)[C@@H]2CO	1	.	2	-12	1	-3
Cc1noc(C)c1NC(=O)Nc1ccc2c(c1)C(=O)N([C@H](C)CO)C[C@@H](C)[C@H](CN(C)C(=O)Nc1c(C)noc1C)OCCCC[C@@H](C)O2	-1	.	-8	2	0	1
S=c1[nH]nc(COc2ccccc2)n1/N=C/c1ccncc1	20	-6	2	-2	43*	-5
COCC(=O)Nc1ccc2c(c1)OC[C@@H](C)N(Cc1cc(F)ccc1F)C[C@H](C)[C@H](OC)CN(C)C2=O	-4	.	-3	-9	0	0
C[C@H]1CN([C@@H](C)CO)C(=O)Cc2cc(NC(=O)CCC(F)(F)F)ccc2O[C@H]1CN(C)CC1CCCCC1	2	.	-1	.	0	-13
O=c1[nH]c(/C=C/c2ccccn2)nc2ccccc12	8	-9	-1	9	0	4
O=C(Nc1nccs1)[C@H]1[C@H](CO)[C@H]2Cn3c(cccc3=O)[C@@H]1N2C(=O)C1CCCCC1	.	.	0	.	.	0
COc1ccc(C2CC(=O)Oc3c(C(CCN4CCOCC4)c4cc(OC)c(OC)c(OC)c4)c(OC)cc(OC)c32)cc1 (centres undefined)	13	2	5	2	0	18
Cc1ccc(C)c(NS(=O)(=O)c2c(C)nn(C)c2C)c1	-10	37*	.	1	.	.
Cc1noc(C)c1S(=O)(=O)Nc1ccc2c(c1)C(=O)N([C@@H](C)CO)C[C@@H](C)[C@@H](CN(C)S(=O)(=O)c1cn(C)cn1)OCCCC[C@H](C)O2	1	.	1	-3	.	0
Cc1cc(C)cc(OCC(=O)NNC(=O)c2ccccn2)c1	68*	5	-4	10	0	-1
CN1C(=O)c2cc(NC(=O)Nc3ccccc3F)ccc2OC[C@@H]2O[C@@H](CC(=O)NCCc3ccncc3)CC[C@@H]21	14	.	-3	-1	0	0
COc1cc(/C=C2\SC(=S)N(NS(=O)(=O)c3ccccc3)C2=O)ccc1O	2	41*	1	0	0	-23
Cc1cc(/C=N/n2cnnc2)c(C)n1-c1ccc(Cl)cc1	1	-1	.	-2	.	.
CCN(CC)S(=O)(=O)c1ccc(NC(=O)c2cccs2)cc1	.	-1	14	-7	43*	0
C=CCc1cc(Cl)ccc1OCCCNCCO	.	9	2	-6	44*	1
CCOC(=O)C1(CC2CC2)CCN(C(=O)c2cc(C)nc3ccc(CC)cc23)CC1	1	-8	-6	0	44*	3
COc1cc(/C=N/NC(=O)CCN2CCN(Cc3ccccc3)CC2)cc(OC)c1OC	-8	5	.	-1	.	.
c1ccc(CCNc2nc(-c3ccccn3)nc3ccccc23)cc1	64*	1	-2	11	0	14
O=C(c1ccc2c(c1)OCO2)N1CC(=O)N2[C@H](CO)[C@H](c3ccc(C#CC4CCCC4)cc3)[C@@H]2C1	.	.	-1	.	.	2
CC(C)NC(=O)N[C@H]1C[C@@H]2O[C@@H](CO)CC[C@@H]2O[C@@H]1CCc1ccc(-c2ccccc2F)cc1	.	.	4	.	0	33*
Cc1nc2c(C)c(C)c(C)c(C)c2nc1C	.	-8	3	4	0	-2
CC1(C)Cc2c(c(-c3ccco3)nc3sc4c(NCCO)ncnc4c23)CO1	.	0	2	10	43*	-1
C/C=C/c1ccc(OCC(=O)Nc2ccc(C(N)=O)cc2)c(OC)c1	0	-4	8	-4	44*	0
Cn1c(N)c(C(=O)COC(=O)C2CCCC2)c(=O)n(C)c1=O	8	-2	0	8	43*	-1
SMILES	ARNT-TACC3 inh	PDI inh	ERp5 inh	FN deposit inh	FGF22 binding	MLL AF4-AF9 inh
Oc1cc2c(cc1C(c1ccc(Cl)c(Cl)c1)N1CCCC1)OCO2 (centres undefined)	3	12	8	6	1	27*
O=C(CCc1nnc(CCCc2ccccc2)o1)NCCCC1CCCC1	13	-5	2	.	43*	1
O=C(NCCCn1ccnc1)c1ccncc1	-5	-4	.	1	.	.
Cc1c(C)n(-c2ccccc2)c2ncnc(NCCCN(C)C)c12	-1	10	2	-2	0	9
CN1N=C(C(F)(F)F)CC1=O	0	1	-3	2	44*	-2
Cc1[nH][nH]c(=O)c1C=NCc1ccc(Cl)cc1	1	-5	1	-8	43*	-7
O=C(c1cccc([N+](=O)[O-])c1)N1CCc2ccccc21	-1	-4	8	-2	0	-1
Cc1cc2nc(-c3ccccc3)cc(=O)n2[nH]1	16	-7	-2	2	0	49*
CN(CCc1ccccc1)c1cc2c(c3c1ccn3C)C1CCC2O1 (centres undefined)	.	.	-1	10	0	28*
C(=N\c1nccs1)/c1c[nH]c2ccccc12	40*	-3	.	.	.	.
CC(C)NC(=O)Nc1ccc2c(c1)CC(=O)N(C)C[C@H](C)[C@@H](CN(C)C(=O)OC(C)(C)C)O2	.	.	.	-7	.	.
CCN(CC)CCOC(=O)/C=C/c1ccccc1	-1	-2	2	8	0	-3
COc1ccc2c3c([nH]c2c1)[C@@H](CO)N(C(=O)Cc1ccccc1)CC31CCN(C(=O)Nc2ccccc2F)CC1	.	.	-2	.	0	2
O=C(O)CCC(=O)N1CCCC1	.	7	0	8	43*	-1
C[C@H](CO)N1C[C@H](C)[C@@H](CN(C)Cc2ccc3c(c2)OCO3)Oc2ccc(NC(=O)CCN3CCOCC3)cc2C1=O	7	.	0	2	0	2
O=C(NCc1ccc(F)cc1)[C@@H]1[C@@H](CO)[C@@H]2Cn3c(cccc3=O)[C@H]1N2	-2	.	2	.	0	-2
O=C(C1CCC1)N1CC2(C1)[C@H](c1ccccc1)[C@@H](CO)N2Cc1ccc(Cl)cc1	.	.	2	-1	.	-3
FC(F)(F)c1ccc(/C=N/n2c(COc3ccccc3)n[nH]c2=S)cc1	2	15	1	5	0	-2
CC1=C/C(=C(/c2cc(C)c(O)c(Br)c2)c2ccccc2S(=O)(=O)O)C=C(Br)C1=O	49*	-4	-3	-1	.	47*
O=C1Nc2ccccc2C1=Nc1ccc(-c2nnc3n2CCCCC3)cc1	0	5	14	1	43*	0
O=C([C@@H]1[C@@H](CO)[C@@H]2Cn3c(cccc3=O)[C@@H]2N1CCC(F)(F)F)N1CCCCC1	9.3*	.	5	.	0	0
COc1ccccc1NS(=O)(=O)c1cccc(C(=O)N/N=C/c2c(CO)cnc(C)c2O)c1	.	8	-2	11	1	6
